High-throughput results as filed in PubChem BioAssay.
Only some compounds are listed: those with a hit (about 2.8% of all), similar ones and a draw of the others.
NPY-Y2 PAM-ag: human NPY-Y2 potentiation or agonism, primary screen; cells expressing NPY-Y2, potentiator/agonist read-out; activation, % at 3.6 µM; 220,000 compounds, 0.45% hits; in the data active means activation above about 27%;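 further: cells stimulated with NPY near EC25 plus isoproterenol at EC100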
Target sequence (P49146 whole entry, looked up): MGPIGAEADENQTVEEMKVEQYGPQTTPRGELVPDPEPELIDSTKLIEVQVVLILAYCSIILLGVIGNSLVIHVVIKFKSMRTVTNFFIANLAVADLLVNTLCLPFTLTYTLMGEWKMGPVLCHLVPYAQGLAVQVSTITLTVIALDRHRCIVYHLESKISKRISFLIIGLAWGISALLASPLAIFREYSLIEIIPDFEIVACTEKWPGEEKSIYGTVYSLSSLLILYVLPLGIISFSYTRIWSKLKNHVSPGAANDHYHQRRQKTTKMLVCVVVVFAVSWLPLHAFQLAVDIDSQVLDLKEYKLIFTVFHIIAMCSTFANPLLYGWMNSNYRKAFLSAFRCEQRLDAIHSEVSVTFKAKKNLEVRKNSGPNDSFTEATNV
NPY-Y1 antag: blocks the human neuropeptide Y Y1 receptor | P25929 | AID 1040 | inhibition, % at 3.6 µM | 200,000 compounds, 1% hits | HEK293-CNG Y1 cells, membrane potential fluorescence; NPY at EC95, then isoproterenol;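 active means inhibition above the campaign mean inhibition of all tested compounds plus 3 SD, cut at about 20% in these data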
Target sequence (P25929 whole entry, looked up): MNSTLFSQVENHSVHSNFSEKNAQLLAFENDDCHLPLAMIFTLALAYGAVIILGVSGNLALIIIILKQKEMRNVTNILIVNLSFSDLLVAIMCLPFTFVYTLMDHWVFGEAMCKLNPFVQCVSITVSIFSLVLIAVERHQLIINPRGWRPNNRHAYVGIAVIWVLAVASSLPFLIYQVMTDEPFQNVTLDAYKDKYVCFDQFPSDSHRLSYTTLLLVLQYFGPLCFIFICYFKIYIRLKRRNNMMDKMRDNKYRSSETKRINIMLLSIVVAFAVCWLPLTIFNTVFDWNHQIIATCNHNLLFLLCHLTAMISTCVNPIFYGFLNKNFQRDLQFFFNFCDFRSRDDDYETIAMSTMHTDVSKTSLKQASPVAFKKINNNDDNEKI
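Assay system: HEK293 cells with Y1 receptor plus CNG channel | Probe or stimulus: NPY (25 nM), isoproterenol (1 µM), Ro 20-1724 (25 µM) | Timing: Compound incubation 1 h at room temperature, readout 45 min post-stimulation | Measured by: Membrane-potential fluorescent dye readout | Benchmarks: High control isoproterenol alone, low control NPY with isoproterenol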
NPY1 pot ag: potentiates or activates human NPY-Y1 receptor | P25929 | NPY-Y1 expressing cells, potentiator/agonist activation | activation, % at 3.6 µM | 220,000 compounds, 0.37% hits | AID 1304; in the data active means activation above about 33%, passing the limit was not always enough;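 further: cells stimulated with NPY at EC10 then isoproterenol at EC100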
NPY Y2 blocker: NPY-Y2 (human) receptor antagonism; P49146; NPY-Y2 expressing cells, antagonist mode; inhibition, % at 2.7 µM; 140,000 compounds, 0.99% hits; in the data active means inhibition above about 17%
PGE2 EP2 inh: blocks the human prostaglandin E2 receptor EP2. 260,000 compounds, 0.52% hits. C6 glioma cells expressing human EP2, cAMP TR-FRET; cells stimulated with saturating PGE2. P43116. AID 1422. inhibition, % at 25 µM;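 active means percent inhibition above 40 after rounding to a whole number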;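 further: rat C6 glioma host cells with rolipram phosphodiesterase inhibitor present; the protocol text gives 20 µM as final concentration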
EP2 mod: modulates human prostaglandin E2 receptor EP2 signaling; P43116; EP2-expressing cells, cAMP HTRF FRET, PGE2 co-stimulation; induction, % at 25 µM; 260,000 compounds, 0.83% hits;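 active means compounds whose cAMP rise, as percent of the full-agonist control response, exceeds 60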;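 further: rat C6 glioma line stably carrying human EP2 under a CMV promoter; the protocol text gives 20 µM as final concentration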
NPY1 antag ctr: antagonizes human NPY-Y1, counter-screen to NPY-Y2 antagonists. cell-based NPY-Y1 antagonism counterscreen. inhibition, % at 3.6 µM. shares compounds with NPY Y2 blocker. 710 compounds, 19% hits; in the data active means inhibition above about 20%;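 further: cells challenged with NPY then isoproterenol with cAMP sensed through a CNG channel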
NPY2 antag conf: confirmation of human neuropeptide Y receptor Y2 antagonists; shares compounds with NPY Y2 blocker; HEK293 NPY-Y2 CNG channel, membrane potential fluorescence; inhibition, % at 2.8 µM; 710 compounds, 32% hits; AID 1257;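 active means mean inhibition of triplicate wells above the hit cutoff set in the primary screen, cut at about 17% in these data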
Of the large screens only hits and unclear results are named; the others gave an inactive call (follow-up assays come after a bar, where shown); ! = a repeat was not active.

CNC(=S)N/N=C/c1ccccc1Cl	NPY Y2 blocker 19 | NPY1 antag ctr inactive | NPY2 antag conf inactive
CCn1c(SCC(=O)NNC(=O)c2ccc(Cl)cc2)nnc1C1CCCCC1	none (no result: NPY-Y2 PAM-ag, NPY-Y1 antag, NPY1 pot ag, NPY Y2 blocker)
COc1nc(Nc2ccc(C3Nc4ccccc4O3)cc2)nc(N2CCOCC2)n1 (centres undefined)	none (no result: NPY-Y2 PAM-ag, NPY-Y1 antag, NPY1 pot ag, NPY Y2 blocker)
Cc1ccc(C(C(=O)NCc2ccco2)N(CCc2ccccc2)C(=O)Cn2nnc3ccccc32)o1 (centres undefined)	NPY Y2 blocker 32 | NPY1 antag ctr 20 | NPY2 antag conf inactive
COC(=O)C[C@H]1C(C)(C)C(=O)[C@@H]2CC3=C(CC[C@]4(C)C3=CC(=O)O[C@H]4c3ccoc3)C1(C)C2=O	none (no result: NPY-Y2 PAM-ag, NPY-Y1 antag, NPY1 pot ag, NPY Y2 blocker)
CCCC(c1nnnn1C1CCCC1)N(Cc1ccc(C)cc1)Cc1cc2cccc(C)c2[nH]c1=O (centres undefined)	none (no result: NPY-Y2 PAM-ag, NPY-Y1 antag, NPY1 pot ag, NPY Y2 blocker)
O=C(Cc1ccc(Br)cc1)OCC(=O)N1CCc2ccccc2C1	NPY Y2 blocker 18 | NPY1 antag ctr inactive | NPY2 antag conf inactive
Cc1ccc(NC(=S)NCc2ccc3c(c2)OCO3)cc1C	NPY Y2 blocker 18 | NPY1 antag ctr inactive | NPY2 antag conf 18
COc1ccccc1C/C(N)=N/OC(=O)COc1ccccc1C	NPY Y2 blocker 28.5 | NPY1 antag ctr inactive | NPY2 antag conf inactive
CCc1nnc2n1N=C(c1ccc(-c3ccc(Cl)cc3Cl)o1)CS2	none (no result: PGE2 EP2 inh, EP2 mod)
CCc1nc(N(CC)CC)c2oc3ccccc3c2n1	NPY Y2 blocker 19, EP2 mod 61 | NPY1 antag ctr inactive | NPY2 antag conf inactive
CC(OC(=O)c1oc2ccccc2c1CSC1CCCCC1)C(=O)NC(N)=O (centres undefined)	none
Cc1ccc(CN(C(=O)Cn2nnc3ccccc32)C(C(=O)NCc2ccco2)c2ccc(C)o2)cc1 (centres undefined)	none
O=C(NCCCn1ccnc1)Nc1ccc(Cl)c(Cl)c1	none
CCOc1ccc2cc(C#N)c(SCC(=O)NC3CCCCC3)nc2c1	none (no result: NPY-Y2 PAM-ag, NPY-Y1 antag, NPY1 pot ag, NPY Y2 blocker)
Cc1cc(C)c2c(=O)[nH]c(SCC(=O)Nc3ccccc3)nc2n1	NPY Y2 blocker 19 | NPY1 antag ctr inactive | NPY2 antag conf inactive
O=C1C2CC=C(Cl)CC2C(=O)N1CC1Cc2ccccc2CO1 (centres undefined)	NPY Y2 blocker 28 | NPY1 antag ctr inactive | NPY2 antag conf 23
Cc1ccccc1OCC(O)Cn1c(=N)n(CCN2CCOCC2)c2ccccc21 (centres undefined)	NPY-Y1 antag 30!, NPY Y2 blocker 28 | NPY1 antag ctr inactive | NPY2 antag conf inactive
COc1ccc(-c2cc(=Nc3ccc(C)cc3)c3ccccc3o2)cc1	none
Cc1ccc(OCCN2C(=O)S/C(=C\c3ccc(C)o3)C2=O)cc1	NPY Y2 blocker 17 | NPY1 antag ctr inactive | NPY2 antag conf inactive
COc1ccc(C2CCN(CC(=O)Nc3nc(C)c(C)s3)CC2)cc1	none (no result: NPY-Y2 PAM-ag, NPY-Y1 antag, NPY1 pot ag, NPY Y2 blocker)
Cc1ccc(-c2nc(=S)c3c(n2Cc2ccco2)CC(C)(C)OC3)cc1	NPY Y2 blocker 18 | NPY1 antag ctr 21 | NPY2 antag conf inactive
C=CC(=O)N1c2c(C)cccc2C(=C2SC(C(=O)OC)=C(C(=O)OC)S2)C(=S)C1(C)C	none (no result: NPY-Y2 PAM-ag, NPY-Y1 antag, NPY1 pot ag, NPY Y2 blocker)
O=C(Nc1ccccc1)C1CC2CCCC(C1)C2=O (centres undefined)	none
O=C(c1ccc(S(=O)(=O)N2CCCC2)cc1)N1CCC(CN2C(=O)c3cccc4cccc(c34)C2=O)CC1	none (no result: NPY-Y1 antag, NPY Y2 blocker)
CC(Sc1ccc(Cl)cc1)C(=O)Nc1ccccc1-c1ccccc1 (centres undefined)	NPY Y2 blocker 20 | NPY1 antag ctr inactive | NPY2 antag conf 25
CCC(C)N(C(=O)COC(=O)/C=C/c1ccc(O)c(OC)c1)C1CCS(=O)(=O)C1 (centres undefined)	NPY Y2 blocker 18 | NPY1 antag ctr inactive | NPY2 antag conf inactive
COC(=O)C1=C(C)NC(=O)C1(NC(=O)c1ccncc1)C(F)(F)F (centres undefined)	none (no result: NPY Y2 blocker)
CCN1CCN(S(=O)(=O)c2ccc(Cl)cc2)CC1	none (no result: NPY-Y2 PAM-ag, NPY-Y1 antag, NPY1 pot ag, NPY Y2 blocker)
CCCCOc1ccccc1NC(=O)c1ccco1	none
CCOc1ccc(N2C(=O)/C(=C/c3cc(Br)ccc3O)SC2=S)cc1	none (no result: NPY-Y2 PAM-ag, NPY-Y1 antag, NPY1 pot ag, NPY Y2 blocker)
COc1ccccc1OCC(O)Cn1c(=N)n(CCN2CCCCC2)c2ccccc21 (centres undefined)	NPY Y2 blocker 45 | NPY1 antag ctr 31 | NPY2 antag conf 39
Cc1ccc(OCCNC(=O)/C=C/c2ccc([N+](=O)[O-])cc2)cc1C	NPY Y2 blocker 18 | NPY1 antag ctr inactive | NPY2 antag conf inactive
Cc1ccc(C)c(NS(=O)(=O)c2cc(C(=O)Nc3ccccc3-c3ccccc3)ccc2Cl)c1	NPY Y2 blocker 69 | NPY1 antag ctr inactive | NPY2 antag conf 103
CC(C)c1nc2ccccc2n1CC(=O)O	none (no result: NPY-Y2 PAM-ag, NPY-Y1 antag, NPY1 pot ag, NPY Y2 blocker)
Cc1ccc2nc(Cl)c(CN(Cc3cccs3)C(=O)C3CC3)cc2c1	NPY Y2 blocker 19 | NPY1 antag ctr inactive | NPY2 antag conf inactive
CCC(=O)N1CCN(c2ccc(Cl)cc2NC(=O)Cc2ccccc2)CC1	NPY Y2 blocker 21 | NPY1 antag ctr inactive | NPY2 antag conf inactive
COc1ccc(S(=O)(=O)N2CCC(CN3C(=O)c4cccc5cccc(c45)C3=O)CC2)cc1	NPY Y2 blocker 23 | NPY1 antag ctr inactive | NPY2 antag conf inactive
CNC(=O)c1ccsc1NC(=O)c1ccc(S(=O)(=O)N2CCCc3ccccc32)cc1	NPY Y2 blocker 17 | NPY1 antag ctr 31 | NPY2 antag conf 39
CC(=O)N(Cc1cccs1)Cc1cc2cc(C)c(C)cc2nc1Cl	none (no result: NPY Y2 blocker)
Cc1nn(C)cc1CNC(=O)c1cnn2c(C(F)F)cc(-c3ccccc3)nc12	none (no result: NPY-Y2 PAM-ag, NPY-Y1 antag, NPY1 pot ag, NPY Y2 blocker)
COc1ccc(-c2cc(C(F)(F)F)nc(SCC(=O)N3CCCc4ccccc43)n2)cc1OC	none (no result: NPY-Y2 PAM-ag, NPY-Y1 antag, NPY1 pot ag, NPY Y2 blocker)
Cc1ccc(SCCNC(=O)/C=C/c2ccc(Cl)cc2)cc1	NPY Y2 blocker 19 | NPY1 antag ctr 29 | NPY2 antag conf 39
O=C(NCCn1nc(-c2ccco2)ccc1=O)C1(c2ccc(Cl)cc2)CC1	none (no result: NPY-Y2 PAM-ag, NPY-Y1 antag, NPY1 pot ag, NPY Y2 blocker)
CCNc1c2c3c(cccc3n(C)c1=O)C(=O)c1ccccc1-2	none
CC(C)CC(c1nnnn1Cc1ccco1)N1CCN(C2CCCC2)CC1 (centres undefined)	NPY Y2 blocker 19 | NPY1 antag ctr inactive | NPY2 antag conf inactive
CCCn1c(=O)c2ccccc2n2c(SCCOc3ccc(C)cc3)nnc12	NPY Y2 blocker 20 | NPY1 antag ctr inactive | NPY2 antag conf inactive
Cn1c(=O)c(NCCO)c2c3c(cccc31)C(=O)c1ccccc1-2	none
